Data on 2 compounds can be found in PMC5689172 (Biochemistry and Biophysics Reports, 2016).

Series [1] in a line: Antioxidant activity, DPPH radical scavenging assay. In kind it is biochemical. To be noted: read-out: RSA IC50, 30 min, 517 nm. The procedure, abridged:
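Sample solution (test compound, 1 mg/mL in DMSO) was mixed with 0.1 mM DPPH in methanol and kept 30 min in the dark. Absorbance was read at 517 nm. Radical scavenging activity (%) = [1 − Abs(sample)/Abs(control)] × 100. α-Tocopherol was the positive control.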
In general terms: Loss of DPPH colour is used to gauge radical scavenging.

The nature of the next series: Cytotoxicity, MTT assay. The series is classed as cell-based. To be noted: human, MRC-5 cells (normal embryonic lung cell line). (Tetrazolium dyes change colour on reduction, which living cells bring about.)

`Cc1c(C)c2c(c(C)c1O)CC[C@@](C)(CCC[C@H](C)CCC[C@H](C)CCCC(C)C)O2` [α-tocopherol, α-Tocopherol]: the concentration for half-maximal inhibition (IC50) – broadly, the concentration at which inhibition is half-maximal – in series [1] came out at 13.5 µM.

In the series “Cytotoxicity, MTT assay”, `COc1cccc2c1C(=O)c1c(O)c3c(c(O)c1C2=O)C[C@@](O)(C(=O)CO)C[C@@H]3O[C@H]1C[C@H](N)[C@H](O)[C@H](C)O1` [Doxorubicin] registered an IC50 at 48 h of 0.62 ± 0.03 µM.
